Reference: ChEMBL document CHEMBL3351900, “Conjugation of a nonspecific antiviral sapogenin with a specific HIV fusion inhibitor: a promising strategy for discovering new antiviral therapeutics” (J Med Chem, 2014)
Values after ≈ are worked out from the molar mass of the structure shown. Active and inactive are the calls of the source. No cut-off for these calls is given here. Square brackets hold non-standard residues; d marks the D form. Peptide text beside a SMILES is read from it. * marks the point of attachment. X1 = C=CCOC(=O)[C@]12CC[C@@H](C(=C)C)[C@@H]1[C@H]1CC[C@@H]3[C@@]4(C)CC[C@H](OC(=O)CCc5cn(CC(=O)*)nn5)C(C)(C)[C@@H]4CC[C@@]3(C)[C@]1(C)CC2; X2 = C=CCOC(=O)[C@]12CCC(C)(C)C[C@H]1C1=CC[C@@H]3[C@@]4(C)CC[C@H](OC(=O)CCc5cn(CC(=O)*)nn5)C(C)(C)[C@@H]4CC[C@@]3(C)[C@]1(C)CC2; X11 = CCCc1cn(CC(=O)*)nn1; βAla = NCCC(=O)O

What was measured:
[1] = tested on: Human immunodeficiency virus 1; assay: Antiviral activity against HIV1 3B infected in human MT2 cells assessed as inhibition of viral entry compound treated at 200 nM at 6 hrs post infection measured 3 to 4 days post infection by time-of-addition assay
[2] = tested on: Human immunodeficiency virus 1; assay: Antiviral activity against T20-resistant HIV1 NL4-3 harboring gp41 D36G/V38A/N42D mutant infected in human MT2 cells; format: functional, organism-based
Outline: (§1)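 MT-2 cells (1 × 10⁴) infected with 100 TCID₅₀ virus with or without peptides at graded concentrations. Culture supernatants collected on day 4 postinfection; p24 antigen quantified by ELISA. Percent inhibition and EC₅₀ calculated; tested in triplicate, mean ± standard deviation.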

[3] = Half life of the compound at 8 ug/ml by proteinase K digestion assay; format: ADME
[4] = tested on: Human immunodeficiency virus 1; assay: Antiviral activity against HIV1 BaL infected in human […] cells assessed as inhibition of viral replication; format: functional, organism-based; conditions: Human immunodeficiency virus 1, BaL
Outline: as §1

[5] = Cytotoxicity against human MT2 cells after 4 days by XTT assay; format: cell-based
Outline: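 MT-2 cells (5 × 10⁵/mL) mixed with equal volumes of graded conjugate concentrations and held at 37 °C for 4 days. XTT (1 mg/mL) with 0.02 μM phenazine methosulfate added for 4 h, then A450 read. CC50 calculated from the dose–response.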

[6] = tested on: Human immunodeficiency virus 1; assay: Ratio of EC50 for T20-resistant HIV1 NL4-3 harboring gp41 D36G/V38A/N42T mutant infected in human MT2 cells to EC50 for T20-sensitive HIV1 NL4-3 harboring gp41 D36G mutant infected in human MT2 cells; format: functional
Outline: (§2)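 MT-2 cells (1 × 10⁴) infected with 100 TCID₅₀ of HIV-1 NL4-3 gp41 mutant virus with or without peptide at graded concentrations. Culture supernatants collected on day 4 postinfection and p24 antigen measured by ELISA. Percent inhibition and EC₅₀ calculated, triplicate, mean ± standard deviation. Fold change = EC₅₀ against each mutant divided by EC₅₀ against the D36G strain.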

[7] = tested on: Human immunodeficiency virus 1; assay: Ratio of EC50 for T20-resistant HIV1 NL4-3 harboring gp41 D36G/N42T/N43K mutant infected in human MT2 cells to EC50 for T20-sensitive HIV1 NL4-3 harboring gp41 D36G mutant infected in human MT2 cells; format: functional
Outline: as §2

[8] = biological target: GP41 (Human immunodeficiency virus 1) (UniProt Q76270); assay: Ratio of EC50 for HIV1 gp41-induced cell-cell fusion between viral envelope expressing human HL2/3 cells to CD4/CCR5 receptor expressing TZM-bl cells with wash out to EC50 for HIV1 gp41-induced cell-cell fusion between viral envelope expressing human HL2/3 cells to CD4/CCR5 receptor expressing TZM-bl cells; format: cell-based
Outline: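 Peptides preincubated with TZM-bl cells at 37 °C for 1 h, with or without washing away unbound peptide. EC50 compared between washed and unwashed cells, giving the n-fold change. Triplicates, mean ± SD.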

[9] = tested on: Human immunodeficiency virus 1; assay: Ratio of EC50 for T20-resistant HIV1 NL4-3 harboring gp41 D36G/V38A/N42D mutant infected in human MT2 cells to EC50 for T20-sensitive HIV1 NL4-3 harboring gp41 D36G mutant infected in human MT2 cells; format: functional
Outline: as §2

[10] = tested on: Human immunodeficiency virus 1; assay: Ratio of EC50 for T20-resistant HIV1 NL4-3 harboring gp41 D36G/V38A mutant infected in human MT2 cells to EC50 for T20-sensitive HIV1 NL4-3 harboring gp41 D36G mutant infected in human MT2 cells; format: functional
Outline: as §2

[11] = Half life in rat liver homogenate at 8 ug/ml; format: ADME, tissue-based
[12] = tested on: Human immunodeficiency virus 1; assay: Antiviral activity against T20-sensitive HIV1 NL4-3 harboring gp41 D36G mutant infected in human MT2 cells; format: functional, organism-based
Outline: as §1

[13] = Half life in rat kidney homogenate at 8 ug/ml; format: ADME, tissue-based
Rattus norvegicus [14] = assay: Half life in rat at 4 mg/kg, iv at 4 mg/kg, iv administered as single dose; format: ADME, organism-based; conditions: in vivo
Outline: (§3)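 Rats given one intravenous dose of 4 mg/kg. Peptide measured in plasma over time. Parameters (AUC(0−t), MRT(0−t), t1/2, Vd, Cmax) derived by model-independent analysis.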

[15] = tested on: Human immunodeficiency virus 1; assay: Antiviral activity against T20-resistant HIV1 NL4-3 harboring gp41 D36G/N42T/N43K mutant infected in human MT2 cells; format: functional, organism-based
Outline: as §1

[16] = tested on: Human immunodeficiency virus 1; assay: Antiviral activity against T20-resistant HIV1 NL4-3 harboring gp41 D36G/V38A mutant infected in human MT2 cells; format: functional, organism-based
Outline: as §1

[17] = tested on: Human immunodeficiency virus 1; assay: Ratio of EC50 for T20-resistant HIV1 NL4-3 harboring gp41 D36G/V38E/N42S mutant infected in human MT2 cells to EC50 for T20-sensitive HIV1 NL4-3 harboring gp41 D36G mutant infected in human MT2 cells; format: functional
Outline: as §2

Rattus norvegicus [18] = assay: AUC (0 to t) in rat at 4 mg/kg, iv administered as single dose; format: ADME, organism-based, Plasma; design: dose 4 mg/kg, route intravenous; conditions: in vivo
Outline: as §3

[19] = tested on: Human immunodeficiency virus 1; assay: Antiviral activity against HIV1 3B infected in human MT2 cells assessed as inhibition of viral p24 antigen production by ELISA; format: functional, organism-based; conditions: Human immunodeficiency virus 1, 3B
Outline: as §1

[20] = tested on: Human immunodeficiency virus 1; assay: Antiviral activity against T20-resistant HIV1 NL4-3 harboring gp41 D36G/V38E/N42S mutant infected in human MT2 cells; format: functional, organism-based
Outline: as §1

[21] = Volume of distribution in rat at 4 mg/kg, iv administered as single dose; format: ADME, organism-based; design: dose 4 mg/kg, route intravenous; conditions: in vivo
Outline: as §3

[22] = Solubility of the compound in pure water by UV spectrophotometry; format: physicochemical
Outline: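 About 1 mg of peptide dissolved in 10 μL water or PBS and centrifuged. Supernatant concentration of the tyrosine-containing conjugate determined from UV absorbance at 280 nm.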

[23] = Mean residence time in rat at 4 mg/kg, iv administered as single dose; format: ADME, organism-based; design: dose 4 mg/kg, route intravenous; conditions: in vivo
Outline: as §3

[24] = Selectivity index, ratio of CC50 for human MT2 cells to EC50 for HIV1 3B infected in human MT2 cells; format: toxicity, cell-based; conditions: read-out: Ratio CC50/EC50
[25] = tested on: Human immunodeficiency virus 1; assay: Antiviral activity against HIV1 3B infected in human MT2 cells assessed as inhibition of viral entry compound treated at 100 nM at 1 hr post infection measured 3 to 4 days post infection by time-of-addition assay
Rattus norvegicus [26] = assay: Cmax in rat at 4 mg/kg, iv administered as single dose; format: ADME, organism-based; design: dose 4 mg/kg, route intravenous; conditions: in vivo
Outline: as §3

[27] = tested on: Human immunodeficiency virus 1; assay: Antiviral activity against T20-resistant HIV1 NL4-3 harboring gp41 D36G/V38A/N42T mutant infected in human MT2 cells; format: functional, organism-based
Outline: as §1

[28] = biological target: GP41 (Human immunodeficiency virus 1) (UniProt Q76270); assay: Inhibition of HIV1 gp41 NHR assessed as inhibition of 6HB formation by FRET assay
Outline: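 FRET competition assay. A bpy-labelled 31-mer NHR pocket peptide is trimerized by Fe(II) into env2.0, which quenches the Lucifer-yellow-tagged CP2 probe. Displacement of the probe raises fluorescence. Used 7 μM binding sites (three per trimer) and 1 μM CP2-LY.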

Compound	EC50 [2]	half-life at 8 ug/ml [3]	EC50 [4]	CC50 at 96 h [5]	Ratio EC50 [6]	Ratio EC50 [7]	Ratio EC50 [8]	Ratio EC50 [9]	Ratio EC50 [10]	half-life at 8 ug/ml [11]	EC50 [12]	half-life at 8 ug/ml [13]	t1/2 (Rattus norvegicus [14])	EC50 [15]	EC50 [16]	Ratio EC50 [17]	AUCt (Rattus norvegicus [18])	EC50 [19]	EC50 [20]	selectivity ratio [24]	further results
Cc1cn([C@H]2C[C@H](N=[N+]=[N-])[C@@H](CO)O2)c(=O)[nH]c1=O																					inhibition [1]: Active
C=CCOC(=O)[C@]12CC[C@@H](C(=C)C)[C@@H]1[C@H]1CC[C@@H]3[C@@]4(C)CC[C@H](OC(=O)CCc5cn(CC(=O)NCCCC[C@H](NC(=O)CCNC(=O)[C@H](CC(C)C)NC(=O)[C@H](CC(C)C)NC(=O)[C@H](CCC(=O)O)NC(=O)[C@H](CCC(N)=O)NC(=O)[C@H](CCC(=O)O)NC(=O)[C@H](CC(N)=O)NC(=O)[C@H](CCCCN)NC(=O)[C@H](CCC(=O)O)NC(=O)[C@H](CCC(N)=O)NC(=O)[C@H](CCC(N)=O)NC(=O)[C@H](CC(N)=O)NC(=O)[C@H](CCC(N)=O)NC(=O)[C@H](CO)NC(=O)[C@H](CCC(=O)O)NC(=O)[C@H](CCC(=O)O)NC(=O)[C@@H](NC(=O)[C@H](CC(C)C)NC(=O)[C@H](CO)NC(=O)[C@H](Cc6cnc[nH]6)NC(=O)[C@@H](NC(=O)[C@H](CC(C)C)NC(=O)[C@H](CO)NC(=O)[C@@H](NC(=O)[C@H](Cc6ccc(O)cc6)NC(=O)[C@H](CC(N)=O)NC(=O)[C@H](CC(N)=O)NC(C)=O)[C@@H](C)O)[C@@H](C)CC)[C@@H](C)CC)C(N)=O)nn5)C(C)(C)[C@@H]4CC[C@@]3(C)[C@]1(C)CC2 (Ac-NNYTSLIHSLIEESQNQQEKNEQELL[βAla]K(X1)-NH2)	34.4 nM	54.3 min	6.9 nM	14300 nM	10	6.5	11	1.2	4.6	48.9 min	29.2 nM	35.9 min	188 min	192 nM	135 nM	11	101000 ng·h/mL	4.28 nM	322 nM	3350	Vd [21]: 0.17 L/kg; solubility [22]: 18.2 mg/mL (≈ 4.55 mM); MRT [23]: 191 min; inhibition [25]: Active; Cmax (Rattus norvegicus [26]): 40400 ng/mL; EC50 [27]: 308 nM
C=CCOC(=O)[C@]12CCC(C)(C)C[C@H]1C1=CC[C@@H]3[C@@]4(C)CC[C@H](OC(=O)CCc5cn(CC(=O)NCCCC[C@H](NC(=O)CCNC(=O)[C@H](CC(C)C)NC(=O)[C@H](CC(C)C)NC(=O)[C@H](CCC(=O)O)NC(=O)[C@H](CCC(N)=O)NC(=O)[C@H](CCC(=O)O)NC(=O)[C@H](CC(N)=O)NC(=O)[C@H](CCCCN)NC(=O)[C@H](CCC(=O)O)NC(=O)[C@H](CCC(N)=O)NC(=O)[C@H](CCC(N)=O)NC(=O)[C@H](CC(N)=O)NC(=O)[C@H](CCC(N)=O)NC(=O)[C@H](CO)NC(=O)[C@H](CCC(=O)O)NC(=O)[C@H](CCC(=O)O)NC(=O)[C@@H](NC(=O)[C@H](CC(C)C)NC(=O)[C@H](CO)NC(=O)[C@H](Cc6cnc[nH]6)NC(=O)[C@@H](NC(=O)[C@H](CC(C)C)NC(=O)[C@H](CO)NC(=O)[C@@H](NC(=O)[C@H](Cc6ccc(O)cc6)NC(=O)[C@H](CC(N)=O)NC(=O)[C@H](CC(N)=O)NC(C)=O)[C@@H](C)O)[C@@H](C)CC)[C@@H](C)CC)C(N)=O)nn5)C(C)(C)[C@@H]4CC[C@@]3(C)[C@]1(C)CC2 (Ac-NNYTSLIHSLIEESQNQQEKNEQELL[βAla]K(X2)-NH2)			0.271 nM	8220 nM														3.11 nM		2640	solubility [22]: 12.4 mg/mL (≈ 3.1 mM)
CCCc1cn(CC(=O)NCCC(=O)N[C@@H](CC(N)=O)C(=O)N[C@@H](CC(N)=O)C(=O)N[C@@H](Cc2ccc(O)cc2)C(=O)N[C@H](C(=O)N[C@@H](CO)C(=O)N[C@@H](CC(C)C)C(=O)N[C@H](C(=O)N[C@@H](Cc2cnc[nH]2)C(=O)N[C@@H](CO)C(=O)N[C@@H](CC(C)C)C(=O)N[C@H](C(=O)N[C@@H](CCC(=O)O)C(=O)N[C@@H](CCC(=O)O)C(=O)N[C@@H](CO)C(=O)N[C@@H](CCC(N)=O)C(=O)N[C@@H](CC(N)=O)C(=O)N[C@@H](CCC(N)=O)C(=O)N[C@@H](CCC(N)=O)C(=O)N[C@@H](CCC(=O)O)C(=O)N[C@@H](CCCCN)C(=O)N[C@@H](CC(N)=O)C(=O)N[C@@H](CCC(=O)O)C(=O)N[C@@H](CCC(N)=O)C(=O)N[C@@H](CCC(=O)O)C(=O)N[C@@H](CC(C)C)C(=O)N[C@@H](CC(C)C)C(N)=O)[C@@H](C)CC)[C@@H](C)CC)[C@@H](C)O)nn1 ({X11-βAla}-NNYTSLIHSLIEESQNQQEKNEQELL-NH2)																					inhibition [28]: inactive
enfuvirtide	> 2000 nM	19.4 min	2.88 nM	> 25000 nM	>50	>50	39	>50	>50	31 min	40.6 nM	16.9 min	131 min	> 2000 nM	> 2000 nM	>50	26900 ng·h/mL	10.9 nM	> 2000 nM	> 2290	Vd [21]: 0.44 L/kg; Cmax (Rattus norvegicus [26]): 25500 ng/mL; EC50 [27]: > 2000 nM
